How the values were obtained:
Coagulation factor XI = Coagulation factor XI (Homo sapiens, UniProt P03951); experiment: Inhibition of human coagulation factor 11a using pyroGlu-Pro-Arg-pNA as substrate after 10 to 120 mins at 37 degC by spectrophotometric method
In short: (§1)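 Purified human proteases, 37 °C; reaction started by adding enzyme to substrate (up to 4× Km) ± inhibitor; compound from DMSO, 1% DMSO final except where noted. […] Buffers: FXIa, chymotrypsin, tPA, plasmin, urokinase in 50 mM HEPES pH 7.4, 145 mM NaCl, 5 mM KCl, 0.1% PEG 8000; FXa, thrombin, trypsin, plasma kallikrein, aPC in 100 mM Na phosphate pH 7.4, 200 mM NaCl, 0.5% PEG 8000; FIXa in 50 mM Tris pH 7.4, 100 mM NaCl, 5 mM CaCl2, 0.5% PEG 8000, 2% DMSO.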

Plasma = experiment: Anticoagulant activity in human plasma assessed as concentration required to produce 50% increase in activated partial thromboplastin time; assay type: functional
In short: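 Citrated (one-tenth volume 0.11 M) plasma from healthy volunteers, spun 2,000 g 10 min, kept on ice; 10 mM DMSO stock diluted in plasma, up to 7 concentrations; aPTT on automated coagulometer, duplicates as mean ratio to baseline; EC1.5x (50% prolongation) by linear interpolation, as total plasma concentration.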

[1] = Half life in Beagle dog at 0.21 mg/kg, iv administered as 10 mins infusion or 0.42 mg/kg, po via gavage administered as cassette dose by LC-MS/MS method; assay type: ADME, organism-based, Canis lupus familiaris; details: in vivo
In short: (§2)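 Dog PK vehicles as footnoted: iv in 70% PEG 400/20% water/10% ethanol; po either 70% PEG 400/20% TPGS/10% ethanol or the same PEG 400/water/ethanol vehicle used for iv.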

[2] = Volume of distribution at steady state in Beagle dog at 0.21 mg/kg, iv administered as 10 mins infusion or 0.42 mg/kg, po via gavage administered as cassette dose by LC-MS/MS method; assay type: ADME, organism-based, Canis lupus familiaris; details: in vivo, read-out: Vdss; in short: as §2
Canis familiaris [3] = experiment: Oral bioavailability in Beagle dog at 0.42 mg/kg administered via gavage as cassette dose by LC-MS/MS method; assay type: ADME, organism-based, Canis lupus familiaris; details: in vivo; in short: as §2
Canis familiaris [4] = experiment: AUC in Beagle dog at 0.42 mg/kg, po administered via gavage as cassette dose by LC-MS/MS method; assay type: ADME, organism-based, Canis lupus familiaris; details: in vivo; in short: as §2
[5] = Half life in dog liver microsomes; assay type: ADME, Canis lupus familiaris, microsome
[6] = Half life in human liver microsomes; assay type: ADME, microsome
Coagulation factor VII = molecular target: T1, Coagulation factor VII (Homo sapiens, UniProt P08709); experiment: Inhibition of human coagulation factor 7a using H-(D)-Ile-Pro-Arg-pNA as substrate after 10 to 120 mins at 25 degC by spectrophotometric method
T1 sequence (P08709 whole entry): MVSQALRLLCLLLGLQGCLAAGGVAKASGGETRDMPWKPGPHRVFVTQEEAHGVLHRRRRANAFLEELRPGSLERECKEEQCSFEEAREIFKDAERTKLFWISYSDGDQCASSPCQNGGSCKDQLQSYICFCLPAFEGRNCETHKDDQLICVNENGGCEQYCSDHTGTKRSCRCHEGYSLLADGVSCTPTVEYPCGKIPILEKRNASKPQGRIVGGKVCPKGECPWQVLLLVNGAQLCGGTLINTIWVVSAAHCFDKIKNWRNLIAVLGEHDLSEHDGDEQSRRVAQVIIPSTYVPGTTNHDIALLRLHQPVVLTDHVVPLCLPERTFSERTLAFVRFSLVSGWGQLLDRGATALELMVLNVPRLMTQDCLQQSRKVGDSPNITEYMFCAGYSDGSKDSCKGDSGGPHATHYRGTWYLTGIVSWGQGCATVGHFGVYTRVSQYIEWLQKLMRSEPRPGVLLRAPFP

Coagulation factor IX = Coagulation factor IX (Homo sapiens, UniProt P00740); experiment: Inhibition of human coagulation factor 9a using methylsulfonyl-D-cyclohexylglycyl-Gly-Arg-AMC as substrate after 10 to 120 mins at 37 degC by spectrophotometric method; in short: as §1
Sequence of Coagulation factor IX (P00740 47-191 limits assumed): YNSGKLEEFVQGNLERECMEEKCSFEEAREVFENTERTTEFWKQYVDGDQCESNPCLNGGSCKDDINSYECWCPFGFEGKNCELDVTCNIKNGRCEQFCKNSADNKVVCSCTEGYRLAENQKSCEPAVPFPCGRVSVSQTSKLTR
Sequence of Coagulation factor IX (P00740 227-461 limits assumed): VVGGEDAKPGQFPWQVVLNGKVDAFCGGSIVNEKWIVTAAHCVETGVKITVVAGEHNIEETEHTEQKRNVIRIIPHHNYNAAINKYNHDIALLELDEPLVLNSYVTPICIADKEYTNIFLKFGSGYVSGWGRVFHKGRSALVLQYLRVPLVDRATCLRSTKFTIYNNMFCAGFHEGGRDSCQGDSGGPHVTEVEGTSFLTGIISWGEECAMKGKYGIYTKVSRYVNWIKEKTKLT

Coagulation factor X = Coagulation factor X (Homo sapiens, UniProt P00742); experiment: Inhibition of human coagulation factor 10a using N-benzoyl-Ile-Glu-(OH,OMe)-Gly-Arg-pNA as substrate after 10 to 120 mins at 37 degC by spectrophotometric method; in short: as §1
Sequence of Coagulation factor X (P00742 41-179 limits assumed): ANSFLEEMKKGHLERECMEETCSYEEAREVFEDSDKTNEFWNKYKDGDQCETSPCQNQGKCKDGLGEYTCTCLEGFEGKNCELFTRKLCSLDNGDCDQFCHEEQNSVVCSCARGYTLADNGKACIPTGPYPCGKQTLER
Sequence of Coagulation factor X (P00742 235-488 limits assumed): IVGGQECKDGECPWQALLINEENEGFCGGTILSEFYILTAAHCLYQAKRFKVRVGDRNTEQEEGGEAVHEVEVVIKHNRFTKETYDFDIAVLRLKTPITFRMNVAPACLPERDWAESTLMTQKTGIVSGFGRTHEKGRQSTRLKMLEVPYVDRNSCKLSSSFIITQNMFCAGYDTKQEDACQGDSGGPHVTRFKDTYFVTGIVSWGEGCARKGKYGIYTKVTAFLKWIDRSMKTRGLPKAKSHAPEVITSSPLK

Coagulation factor XII = molecular target: T2, Coagulation factor XII (Homo sapiens, UniProt P00748); experiment: Inhibition of human coagulation factor 12a using H-(D)-CHT-Gly-Arg-pNA as substrate after 10 to 120 mins at 25 degC by spectrophotometric method
T2 sequence (P00748 whole entry): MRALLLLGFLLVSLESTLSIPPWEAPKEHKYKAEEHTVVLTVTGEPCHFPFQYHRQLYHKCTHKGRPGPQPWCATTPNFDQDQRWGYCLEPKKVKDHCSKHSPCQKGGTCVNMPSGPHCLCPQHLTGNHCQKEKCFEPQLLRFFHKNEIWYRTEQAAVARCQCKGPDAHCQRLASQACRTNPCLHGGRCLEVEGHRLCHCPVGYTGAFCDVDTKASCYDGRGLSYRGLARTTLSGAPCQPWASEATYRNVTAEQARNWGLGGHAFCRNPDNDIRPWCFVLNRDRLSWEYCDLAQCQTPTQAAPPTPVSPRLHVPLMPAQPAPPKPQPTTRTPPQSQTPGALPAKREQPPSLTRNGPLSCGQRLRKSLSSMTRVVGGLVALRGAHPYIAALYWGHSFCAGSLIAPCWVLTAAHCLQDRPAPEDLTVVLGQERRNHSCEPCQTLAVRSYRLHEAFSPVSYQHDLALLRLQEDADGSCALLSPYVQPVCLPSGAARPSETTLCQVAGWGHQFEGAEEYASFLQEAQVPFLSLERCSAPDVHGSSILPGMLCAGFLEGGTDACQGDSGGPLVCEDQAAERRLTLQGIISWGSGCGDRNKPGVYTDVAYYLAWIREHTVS

Prothrombin = Prothrombin (Homo sapiens, UniProt P00734); experiment: Inhibition of human thrombin using pyroGlu-Pro-Arg-pNA as substrate after 10 to 120 mins at 37 degC by spectrophotometric method; in short: as §1
[7] = Inhibition of human trypsin using N-benzoyl-Ile-Glu-(OH,OMe)-Gly-Arg-pNA as substrate after 10 to 120 mins at 37 degC by spectrophotometric method; in short: as §1
Plasma kallikrein = Plasma kallikrein (Homo sapiens, UniProt P03952); experiment: Inhibition of human plasma kallikrein using H-(D)-Pro-Phe-Arg-pNA as substrate after 10 to 120 mins at 37 degC by spectrophotometric method; in short: as §1
Sequence of Plasma kallikrein (P03952 20-390 limits assumed): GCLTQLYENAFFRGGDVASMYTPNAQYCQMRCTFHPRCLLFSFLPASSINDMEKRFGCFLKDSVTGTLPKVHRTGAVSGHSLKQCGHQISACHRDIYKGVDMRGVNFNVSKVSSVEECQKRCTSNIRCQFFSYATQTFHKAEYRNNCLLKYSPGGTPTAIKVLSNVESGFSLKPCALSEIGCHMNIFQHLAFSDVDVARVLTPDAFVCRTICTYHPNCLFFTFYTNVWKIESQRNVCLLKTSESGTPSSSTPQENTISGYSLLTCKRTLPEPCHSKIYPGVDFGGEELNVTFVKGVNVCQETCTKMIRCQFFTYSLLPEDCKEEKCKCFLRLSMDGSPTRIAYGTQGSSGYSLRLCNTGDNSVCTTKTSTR
Sequence of Plasma kallikrein (P03952 391-638 limits assumed): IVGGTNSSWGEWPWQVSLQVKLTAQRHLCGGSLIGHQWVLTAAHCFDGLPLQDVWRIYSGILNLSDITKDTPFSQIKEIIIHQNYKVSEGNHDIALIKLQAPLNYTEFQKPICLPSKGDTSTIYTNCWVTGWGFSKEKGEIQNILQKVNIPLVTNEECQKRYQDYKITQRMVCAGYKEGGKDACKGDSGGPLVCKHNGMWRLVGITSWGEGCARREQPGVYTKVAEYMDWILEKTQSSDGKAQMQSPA

[8] = molecular target: Vitamin K-dependent protein C (Homo sapiens, UniProt P04070); experiment: Inhibition of human activated protein C using pyroGlu-Pro-Arg-pNA as substrate after 10 to 120 mins at 37 degC by spectrophotometric method; in short: as §1
Sequence of Vitamin K-dependent protein C (P04070 43-197 limits assumed): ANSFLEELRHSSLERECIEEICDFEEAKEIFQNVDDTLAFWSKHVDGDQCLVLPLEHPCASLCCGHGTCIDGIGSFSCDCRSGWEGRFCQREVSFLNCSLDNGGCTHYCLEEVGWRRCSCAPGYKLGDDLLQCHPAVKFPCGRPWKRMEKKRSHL
Sequence of Vitamin K-dependent protein C (P04070 212-461 limits assumed): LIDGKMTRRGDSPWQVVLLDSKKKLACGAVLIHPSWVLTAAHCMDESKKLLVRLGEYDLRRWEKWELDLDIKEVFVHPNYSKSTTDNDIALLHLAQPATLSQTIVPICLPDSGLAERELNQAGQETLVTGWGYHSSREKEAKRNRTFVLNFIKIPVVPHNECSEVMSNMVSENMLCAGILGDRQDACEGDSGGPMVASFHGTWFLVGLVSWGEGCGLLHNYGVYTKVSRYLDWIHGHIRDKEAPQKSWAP

Plasminogen = Plasminogen (Homo sapiens, UniProt P00747); experiment: Inhibition of human plasmin using H-(D)-Val-Leu-LyspNA as substrate after 10 to 120 mins at 37 degC by spectrophotometric method; in short: as §1
Sequence of Plasminogen (P00747 97-580 limits assumed): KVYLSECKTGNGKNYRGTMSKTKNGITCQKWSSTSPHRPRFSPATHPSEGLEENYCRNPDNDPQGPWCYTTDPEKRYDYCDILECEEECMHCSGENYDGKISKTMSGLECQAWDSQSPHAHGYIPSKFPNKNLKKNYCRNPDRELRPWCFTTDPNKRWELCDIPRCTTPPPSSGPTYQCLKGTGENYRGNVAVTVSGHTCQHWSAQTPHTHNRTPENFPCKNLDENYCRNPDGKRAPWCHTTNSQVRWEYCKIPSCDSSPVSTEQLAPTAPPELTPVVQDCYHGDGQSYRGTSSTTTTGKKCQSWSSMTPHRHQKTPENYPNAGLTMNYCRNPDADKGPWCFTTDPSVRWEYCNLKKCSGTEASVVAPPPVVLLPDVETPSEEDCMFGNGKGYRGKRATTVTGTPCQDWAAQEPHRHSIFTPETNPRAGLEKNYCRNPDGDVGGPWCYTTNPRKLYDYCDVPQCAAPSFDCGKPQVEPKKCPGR
Sequence of Plasminogen (P00747 581-810 limits assumed): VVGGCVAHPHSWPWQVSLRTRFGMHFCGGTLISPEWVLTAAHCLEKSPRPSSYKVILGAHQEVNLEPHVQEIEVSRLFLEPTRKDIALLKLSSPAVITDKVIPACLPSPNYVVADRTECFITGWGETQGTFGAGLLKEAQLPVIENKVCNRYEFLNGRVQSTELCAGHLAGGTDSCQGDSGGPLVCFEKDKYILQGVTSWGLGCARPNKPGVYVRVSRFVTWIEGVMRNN

[9] = molecular target: Tissue-type plasminogen activator (Homo sapiens, UniProt P00750); experiment: Inhibition of human tissue plasminogen activator using methylsulfonyl-D-cyclohexylalanyl-GlyArg-pNA as substrate after 10 to 120 mins at 37 degC by spectrophotometric method; in short: as §1
Sequence of Tissue-type plasminogen activator (P00750 whole entry): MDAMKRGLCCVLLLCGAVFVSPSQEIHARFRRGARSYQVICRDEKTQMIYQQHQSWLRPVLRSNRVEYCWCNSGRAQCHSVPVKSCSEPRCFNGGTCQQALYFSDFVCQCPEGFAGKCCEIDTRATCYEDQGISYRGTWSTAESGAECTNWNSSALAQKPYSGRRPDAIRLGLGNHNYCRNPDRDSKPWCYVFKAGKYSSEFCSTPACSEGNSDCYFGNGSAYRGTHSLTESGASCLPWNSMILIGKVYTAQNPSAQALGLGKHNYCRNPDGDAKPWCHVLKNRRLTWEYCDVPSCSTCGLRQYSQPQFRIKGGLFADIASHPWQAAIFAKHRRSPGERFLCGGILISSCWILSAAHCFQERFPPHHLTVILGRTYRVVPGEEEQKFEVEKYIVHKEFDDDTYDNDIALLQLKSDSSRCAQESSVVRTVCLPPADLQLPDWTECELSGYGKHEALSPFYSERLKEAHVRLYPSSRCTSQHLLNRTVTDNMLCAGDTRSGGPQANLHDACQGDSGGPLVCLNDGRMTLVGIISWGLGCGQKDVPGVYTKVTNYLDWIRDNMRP

[10] = molecular target: Urokinase-type plasminogen activator (Homo sapiens, UniProt P00749); experiment: Inhibition of human urokinase using pyro-Glu-Gly-Arg-pNA as substrate after 10 to 120 mins at 37 degC by spectrophotometric method; in short: as §1
[11] = Inhibition of human chymotrypsin using MeO-SucArg-Pro-Tyr-pNA as substrate after 10 to 120 mins at 37 degC by spectrophotometric method; in short: as §1
[12] = Half life in Beagle dog at 0.2 mg/kg, iv administered as 10 mins infusion or 0.23 mg/kg, po via gavage administered as cassette dose by LC-MS/MS method; assay type: ADME, organism-based, Canis lupus familiaris; details: in vivo; in short: as §2
[13] = Volume of distribution at steady state in Beagle dog at 0.2 mg/kg, iv administered as 10 mins infusion or 0.23 mg/kg, po via gavage administered as cassette dose by LC-MS/MS method; assay type: ADME, organism-based, Canis lupus familiaris; details: in vivo, read-out: Vdss; in short: as §2
Canis familiaris [14] = experiment: Oral bioavailability in Beagle dog at 0.23 mg/kg administered via gavage as cassette dose by LC-MS/MS method; assay type: ADME, organism-based, Canis lupus familiaris; details: in vivo; in short: as §2
Canis familiaris [15] = experiment: AUC in Beagle dog at 0.23 mg/kg, po administered via gavage as cassette dose by LC-MS/MS method; assay type: ADME, organism-based, Canis lupus familiaris; details: in vivo; in short: as §2
[16] = Protein binding in dog plasma; assay type: ADME, cell-free, Canis lupus familiaris; details: read-out: PPB (converted)
[17] = Half life in Beagle dog at 0.19 mg/kg, iv administered as 10 mins infusion or 0.32 mg/kg, po via gavage administered as cassette dose by LC-MS/MS method; assay type: ADME, organism-based, Canis lupus familiaris; details: in vivo; in short: as §2
[18] = Volume of distribution at steady state in Beagle dog at 0.19 mg/kg, iv administered as 10 mins infusion or 0.32 mg/kg, po via gavage administered as cassette dose by LC-MS/MS method; assay type: ADME, organism-based, Canis lupus familiaris; details: in vivo, read-out: Vdss; in short: as §2
Canis familiaris [19] = experiment: Oral bioavailability in Beagle dog at 0.32 mg/kg administered via gavage as cassette dose by LC-MS/MS method; assay type: ADME, organism-based, Canis lupus familiaris; details: in vivo; in short: as §2
Canis familiaris [20] = experiment: AUC in Beagle dog at 0.32 mg/kg, po administered via gavage as cassette dose by LC-MS/MS method; assay type: ADME, organism-based, Canis lupus familiaris; details: in vivo; in short: as §2
[21] = Permeability from apical to basolateral side in human Caco2 cells; assay type: ADME, cell-based; details: Caco-2, read-out: permeability
Canis familiaris [22] = experiment: Half life in Beagle dog at 0.2 mg/kg, iv administered as 10 mins infusion or 0.35 mg/kg, po via gavage administered as cassette dose by LC-MS/MS method; assay type: ADME, organism-based, Canis lupus familiaris; details: in vivo; in short: as §2
Canis familiaris [23] = experiment: Volume of distribution at steady state in Beagle dog at 0.2 mg/kg, iv administered as 10 mins infusion or 0.35 mg/kg, po via gavage administered as cassette dose by LC-MS/MS method; assay type: ADME, organism-based, Canis lupus familiaris; details: in vivo; in short: as §2
[24] = Oral bioavailability in Beagle dog at 0.35 mg/kg administered via gavage as cassette dose by LC-MS/MS method; assay type: ADME, organism-based, Canis lupus familiaris; details: in vivo; in short: as §2

Sequence of Coagulation factor XI (P03951 19-387 limits assumed): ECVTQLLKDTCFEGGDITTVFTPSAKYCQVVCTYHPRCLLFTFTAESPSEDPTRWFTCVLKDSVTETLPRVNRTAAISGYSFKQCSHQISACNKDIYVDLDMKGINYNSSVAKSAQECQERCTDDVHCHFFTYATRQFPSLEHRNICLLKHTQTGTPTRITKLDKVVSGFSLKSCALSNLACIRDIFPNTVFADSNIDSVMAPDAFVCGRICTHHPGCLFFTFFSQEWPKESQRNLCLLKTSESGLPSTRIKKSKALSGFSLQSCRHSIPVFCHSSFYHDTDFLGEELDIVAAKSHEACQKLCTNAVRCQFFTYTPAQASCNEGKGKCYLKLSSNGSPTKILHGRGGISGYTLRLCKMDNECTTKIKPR
Sequence of Coagulation factor XI (P03951 388-625 limits assumed): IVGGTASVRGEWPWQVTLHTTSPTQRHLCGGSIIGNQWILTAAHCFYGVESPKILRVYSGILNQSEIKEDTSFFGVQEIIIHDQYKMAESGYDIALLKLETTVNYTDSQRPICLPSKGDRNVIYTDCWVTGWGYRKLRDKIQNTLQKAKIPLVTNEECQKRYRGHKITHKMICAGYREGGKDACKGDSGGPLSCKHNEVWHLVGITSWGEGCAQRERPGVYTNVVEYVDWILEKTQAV

| Ki (Coagulation factor XI) | half-life [5] | half-life [6] | Ki (Coagulation factor VII) | Ki (Coagulation factor IX) | Ki (Coagulation factor X) | Ki (Coagulation factor XII) | Ki (Prothrombin) | Ki [7] | Ki (Plasma kallikrein) | Ki [8] | Ki (Plasminogen) | Ki [9] | Ki [10] | Ki [11] | fraction unbound [16] | Papp A→B [21] | Structure (SMILES) | EC1.5 (Plasma) | further results |
| --- | --- | --- | --- | --- | --- | --- | --- | --- | --- | --- | --- | --- | --- | --- | --- | --- | --- | --- | --- |
| 0.087 µM | > 2 h |  |  |  |  |  |  |  |  |  |  |  |  |  |  |  | COC(=O)Nc1ccc2c(c1)CCCCCC[C@H](NC(=O)/C=C/c1cc(Cl)ccc1-n1cnnn1)c1nc-2c[nH]1 | >40 µM | half-life [1]: 3.2 h; Vd [2]: 0.7 L/kg; F (Canis familiaris [3]): 12%; AUC (Canis familiaris [4]): 458 nM·h |
| 0.001 µM | > 2 h | 1.5 h | 3.19 µM | > 27.1 µM | > 13.3 µM | > 3.05 µM | > 11.5 µM | 8.39 µM | 0.07 µM | > 21.5 µM | > 15.2 µM | > 6.15 µM | > 15.1 µM | 3.94 µM | 0.098 |  | COC(=O)Nc1ccc2c(c1)NC(=O)CCCC[C@H](NC(=O)/C=C/c1cc(Cl)ccc1-n1cnnn1)c1nc-2c[nH]1 | 0.3 µM | half-life [12]: 1 h; Vd [13]: 0.8 L/kg; F (Canis familiaris [14]): 6%; AUC (Canis familiaris [15]): 21 nM·h |
|  | > 2 h | 0.683 h | 1.67 µM | > 27.1 µM | > 13.3 µM | > 3.05 µM | > 11.5 µM | 1.52 µM | 0.016 µM | > 21.5 µM | > 14.2 µM | > 6.15 µM | 5.05 µM | 1.5 µM | 0.085 | < 15 nm/s | COC(=O)Nc1ccc2c(c1)NC(=O)CC/C=C/C[C@H](NC(=O)/C=C/c1cc(Cl)ccc1-n1cnnn1)c1nc-2c[nH]1 | 0.27 µM | half-life [17]: 1.2 h; Vd [18]: 1.8 L/kg; F (Canis familiaris [19]): 1%; AUC (Canis familiaris [20]): 2.5 nM·h |
| 0.0032 µM | > 2 h | 0.567 h |  |  |  |  |  |  |  |  |  |  |  |  | 0.066 | < 15 nm/s | COC(=O)Nc1ccc2c(c1)NC(=O)CCCCC[C@H](NC(=O)/C=C/c1cc(Cl)ccc1-n1cnnn1)c1nc-2c[nH]1 | 1.2 µM | t1/2 (Canis familiaris [22]): 1.1 h; Vdss (Canis familiaris [23]): 3.9 L/kg; bioavailability [24]: 0% |

— ChEMBL document CHEMBL3992532, “Structure-Based Design of Macrocyclic Factor XIa Inhibitors: Discovery of the Macrocyclic Amide Linker” (J Med Chem, 2017)
